Consider five compounds from ChEMBL document CHEMBL4715728, “New bifunctional antioxidant/σ1 agonist ligands: Preliminary chemico-physical and biological evaluation” (Bioorg Med Chem, 2016).

A short description of series [1]: Cytotoxicity against Sprague-Dawley rat Cerebral cortex neuron assessed as cell viability at 1 uM incubated for 24 hrs by MTT assay relative to control. The series is classed as tissue-based. The settings on record: cerebral cortex neurons, read-out: Activity. Put shortly:
(§1)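 Primary fetal rat cortical neurons, matured 8 days, treated 24 h at 37 °C with compound (0.1–100 µM; 0.5% DMSO or water vehicle). MTT 0.7 mg/ml was then added for 30 min at 37 °C, and formazan was extracted with isopropanol/formic acid (95:5) and read at 560 nm. Untreated control was set as 100% viability. Four independent experiments.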
For orientation: Formazan colour is commonly taken as a measure of viable cells.

Series [2] in a line: Antioxidant activity in Sprague-Dawley rat Cerebral cortex neuron assessed as total oxidative stress level by measuring H2O2 equivalents at 50 uM after 24 hrs (reference value: 2.3 +/- 0.3 umol/L). Type of series: functional. Put shortly:
(§2)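 Primary cerebral cortex neurons from rat fetuses, grown on poly-D-lysine in neurobasal medium with fetal calf serum (5% CO2, 37 °C), tested after 8 days in culture. Compounds in DMSO (0.5%) or sterile water were added and incubated 24 h at 37 °C. Cells were washed in ice-cold PBS and homogenized in 0.9% saline. Intracellular TAC (Trolox equiv.) and TOS (H2O2 equiv.) were read by kit. Ascorbic acid 10 µM (TAC) and H2O2 25 µM (TOS) served as positive controls. Four independent experiments.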

The nature of series [3]: Antioxidant activity in Sprague-Dawley rat Cerebral cortex neuron assessed as total antioxidant capacity by measuring trolox equivalents at 25 uM after 24 hrs. Type of series: functional. Summed up: as §2
The nature of series [4]: Antioxidant activity in Sprague-Dawley rat Cerebral cortex neuron assessed as total antioxidant capacity by measuring trolox equivalents at 50 uM after 24 hrs. Type of series: functional. Summed up:
as §2

The nature of series [5]: Cytotoxicity against Sprague-Dawley rat Cerebral cortex neuron assessed as cell viability at 100 uM incubated for 24 hrs by MTT assay relative to control. The following applies: cerebral cortex neurons, read-out: Activity. Type of series: tissue-based. Summed up:
as §1

Series [6] concerns the target Sigma non-opioid intracellular receptor 1 (Cavia porcellus, UniProt Q60492). Kind of series: Displacement of [3H]-(+)-pentazocine from sigma1 receptor in guinea pig brain membrane incubated for 150 mins by liquid scintillation counting method. The series is classed as cell membranes. Summed up: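 Guinea pig brain membranes (500 µg protein) in 50 mM Tris-HCl pH 7.4 with 3 nM [3H]-(+)-pentazocine. […] Incubated 150 min at 37 °C, then filtered on PEI-soaked GF/B filters and counted by scintillation. Ki obtained by EBDA/LIGAND; three determinations.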
On the technique in general: Displacement assays read how much labelled ligand stays bound in the presence of the test substance.

The nature of series [7]: Cytotoxicity against Sprague-Dawley rat Cerebral cortex neuron assessed as LDH activity at 50 uM incubated for 24 hrs by LDH assay (reference value: […]). The series is classed as tissue-based. Summed up: (§3)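 Primary fetal rat cortical neurons, matured 8 days on poly-D-lysine, exposed 24 h at 37 °C to compound (0.1–100 µM; DMSO 0.5% or water vehicle). LDH released into 100 µl culture medium was measured by kit as the rate of NAD+ reduction (absorbance increase at 490 nm). Positive control was mitomycin C. Four independent experiments.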

Series [8] is described as follows: Cytotoxicity against Sprague-Dawley rat Cerebral cortex neuron assessed as LDH activity at 0.1 uM incubated for 24 hrs by LDH assay (reference value: […]). The series is classed as tissue-based. Put shortly:
as §3

The nature of series [9]: Cytotoxicity against Sprague-Dawley rat Cerebral cortex neuron assessed as cell viability at 0.1 uM incubated for 24 hrs by MTT assay relative to control. Type of series: tissue-based. The settings on record: cerebral cortex neurons, read-out: Activity. Put shortly:
as §1

The species entered for series [10] is Cavia porcellus. Description: Selectivity ratio of Ki for displacement of [3H]-DTG from sigma2 receptor in guinea pig brain membrane to Ki for displacement of [3H]-(+)-pentazocine from sigma1 receptor in guinea pig brain membrane. Type of series: cell membranes.
The nature of series [11]: Antioxidant activity in Sprague-Dawley rat Cerebral cortex neuron assessed as total oxidative stress level by measuring H2O2 equivalents at 100 uM after 24 hrs (reference value: 2.3 +/- 0.3 umol/L). Type of series: functional. Summed up:
as §2

Series [12] is described as follows: Antioxidant activity in Sprague-Dawley rat Cerebral cortex neuron assessed as total antioxidant capacity by measuring trolox equivalents at 1 uM after 24 hrs. Type of series: functional. Put shortly: as §2
Series [13] can be described thus: Antioxidant activity in Sprague-Dawley rat Cerebral cortex neuron assessed as total oxidative stress level by measuring H2O2 equivalents at 25 uM after 24 hrs (reference value: 2.3 +/- 0.3 umol/L). Type of series: functional. Summed up:
as §2

Series [14] in a line: Antioxidant activity in Sprague-Dawley rat Cerebral cortex neuron assessed as total antioxidant capacity by measuring trolox equivalents at 0.1 uM after 24 hrs. The series is classed as functional. Put shortly: as §2
Series [15] is described as follows: Antioxidant activity in Sprague-Dawley rat Cerebral cortex neuron assessed as total oxidative stress level by measuring H2O2 equivalents at 1 uM after 24 hrs (reference value: 2.3 +/- 0.3 umol/L). The series is classed as functional. Summed up: as §2
The nature of series [16]: Cytotoxicity against Sprague-Dawley rat Cerebral cortex neuron assessed as LDH activity at 10 uM incubated for 24 hrs by LDH assay. Type of series: tissue-based. Summed up: as §3
Series [17] is described as follows: Cytotoxicity against Sprague-Dawley rat Cerebral cortex neuron assessed as LDH activity at 1 uM incubated for 24 hrs by LDH assay (reference value: […]). Type of series: tissue-based. Summed up:
as §3

Series [18] is described as follows: Cytotoxicity against Sprague-Dawley rat Cerebral cortex neuron assessed as cell viability at 25 uM incubated for 24 hrs by MTT assay relative to control. Type of series: tissue-based. The following applies: cerebral cortex neurons, read-out: Activity. Summed up:
as §1

Series [19] in a line: Cytotoxicity against Sprague-Dawley rat Cerebral cortex neuron assessed as cell viability at 10 uM incubated for 24 hrs by MTT assay relative to control. Type of series: tissue-based. The settings on record: cerebral cortex neurons, read-out: Activity. Summed up: as §1
A short description of series [20]: Cytotoxicity against Sprague-Dawley rat Cerebral cortex neuron assessed as LDH activity at 100 uM incubated for 24 hrs by LDH assay (reference value: […]). The series is classed as tissue-based. Put shortly:
as §3

Series [21] in a line: Antioxidant activity in Sprague-Dawley rat Cerebral cortex neuron assessed as total antioxidant capacity by measuring trolox equivalents at 10 uM after 24 hrs. Type of series: functional. Summed up: as §2
Series [22] can be described thus: Antioxidant activity in Sprague-Dawley rat Cerebral cortex neuron assessed as total oxidative stress level by measuring H2O2 equivalents at 10 uM after 24 hrs (reference value: 2.3 +/- 0.3 umol/L). Type of series: functional. Summed up: as §2
Series [23] is described as follows: Displacement of [3H]-DTG from Sigma 2 receptor in guinea pig brain membrane incubated for 120 mins in presence of sigma1 blocker (+)-SKF-10047 by liquid scintillation counting method. Type of series: cell membranes, Cavia porcellus.
Series [24] can be described thus: Antioxidant activity in Sprague-Dawley rat Cerebral cortex neuron assessed as total oxidative stress level by measuring H2O2 equivalents at 0.1 uM after 24 hrs (reference value: 2.3 +/- 0.3 umol/L). The series is classed as functional. Put shortly:
as §2

The nature of series [25]: Cytotoxicity against rat Sprague-Dawley Cerebral cortex neuron assessed as cell viability at 50 uM incubated for 24 hrs by MTT assay relative to control. The series is classed as tissue-based. The settings on record: cerebral cortex neurons, read-out: Activity. Summed up: as §1
Series [26] in a line: Antioxidant activity in Sprague-Dawley rat Cerebral cortex neuron assessed as total antioxidant capacity by measuring trolox equivalents at 100 uM after 24 hrs. The series is classed as functional. Put shortly: as §2
Series [27] in a line: Cytotoxicity against Sprague-Dawley rat Cerebral cortex neuron assessed as LDH activity at 25 uM incubated for 24 hrs by LDH assay (reference value: […]). Type of series: tissue-based. Summed up:
as §3

Series [28] concerns Mus musculus. Kind of series: In vivo agonist activity at sigma 1 receptor in Swiss […] mouse assessed as modulation of morphine-induced analgesic effect by measuring tail flick latency at 1 mg/kg, ip measured after 90 mins by radiant heat tail-flick method. Type of series: functional, organism-based. Background: Hot-plate and tail-flick tests time the reaction to a heat stimulus.

Series [29] concerns Mus musculus. Kind of series: In vivo agonist activity at sigma 1 receptor in Swiss […] mouse assessed as modulation of morphine-induced analgesic effect by measuring tail flick latency at 1 mg/kg, ip preincubated for 45 mins followed by morphine treatment after 90 mins by radiant heat tail-flick method. The series is classed as functional, organism-based. The settings on record: time 135.0 min.

Calls of active or inactive are those of the source. No cut-off for these calls is given here.

Sequence of Sigma non-opioid intracellular receptor 1 (Q60492 whole entry): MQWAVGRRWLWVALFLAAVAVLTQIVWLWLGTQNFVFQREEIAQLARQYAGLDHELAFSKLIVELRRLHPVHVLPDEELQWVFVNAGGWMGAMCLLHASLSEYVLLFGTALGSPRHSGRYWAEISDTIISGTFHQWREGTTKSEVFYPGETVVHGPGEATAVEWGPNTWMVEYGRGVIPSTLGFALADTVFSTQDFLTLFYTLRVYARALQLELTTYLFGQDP

As usually defined, the Ki is a measure of affinity in units of concentration, obtained from inhibition or displacement. In the case of `O=C(CCCC[C@@H]1CCSS1)N1CCN(Cc2ccccc2)CC1`, in series [1], the viability at 24 h, 1 µM stood at 98.7%. Further, the Activity was 0.4 µmol/L in series [2]; 0.3 mU/ml in series [7]; 0.3 mU/ml in series [8]; 0.5 µmol/L in series [11]; 0.4 µmol/L in series [13]; 0.5 µmol/L in series [15]. Besides, the Activity was 0.32 mU/ml in series [16]; 0.32 mU/ml in series [17]; 0.32 mU/ml in series [20]; 0.4 µmol/L in series [22]; 0.5 µmol/L in series [24]; 0.3 mU/ml in [27]. Further, the TAC was determined as 13 mmol/L in [3]; 12.8 mmol/L in [4]; 10.5 mmol/L in series [12]; 10.2 mmol/L in series [14]; 10.8 mmol/L in series [21]; 11.2 mmol/L in series [26]. The viability at 24 h, 100 µM in [5] stood at 95.8%. Moreover, the Ki in series [6] amounted to 0.0061 µM; in series [23], 1.25 µM. Moreover, the viability at 24 h, 0.1 µM in [9] worked out at 98.5%. For the same compound, the Ratio Ki in series [10] was found to be 204. In [18], the viability at 24 h, 25 µM was 96.6%. In addition, in series [19], the viability at 24 h, 10 µM amounted to 96.5%. Also, the viability at 24 h, 50 µM in [25] was 95.7%.

Turning to `O=C(CCCC[C@@H]1CCSS1)OC1CCN(Cc2ccccc2)CC1`, the viability at 24 h, 1 µM in [1] was found to be 98.7%. Further, the Activity in [2] was found to be 0.5 µmol/L; in series [7], 0.34 mU/ml; in series [8], 0.3 mU/ml; in series [11] it was 0.5 µmol/L; in series [13], 0.5 µmol/L; in series [15], 0.4 µmol/L. Further, the Activity in [16] worked out at 0.3 mU/ml; in series [17], 0.28 mU/ml; in [20], 0.32 mU/ml; in series [22] it was 0.4 µmol/L; in [24] it was 0.4 µmol/L; in series [27], 0.32 mU/ml. Besides, the TAC in series [3] is 11.3 mmol/L; in [4] it was 10.9 mmol/L; in series [12], 10.7 mmol/L; in series [14] it was 10.9 mmol/L; in series [21] it was 10.9 mmol/L; in [26], 11 mmol/L. For the same compound, the viability at 24 h, 100 µM in [5] turned out to be 96.2%. Besides, the Ki in [6] came to 0.0177 µM; in series [23], 1.87 µM. Also, the viability at 24 h, 0.1 µM in [9] turned out to be 100%. Further, the Ratio Ki in [10] was determined as 106. The viability at 24 h, 25 µM in series [18] worked out at 96.6%. Also, the result in series [28] was inactive. In addition, in [29], the result was Active. Further, the viability at 24 h, 10 µM in [19] was 96.4%. Moreover, the viability at 24 h, 50 µM in series [25] is 97.4%.

Regarding `O=C1O[C@H]([C@@H](O)CO)C(O)=C1O` [ASCORBIC ACID], the TAC in [21] came to 26.9 mmol/L.

In the case of `CO[C@@]12[C@H](COC(N)=O)C3=C(C(=O)C(C)=C(N)C3=O)N1C[C@@H]1N[C@@H]12` [MITOMYCIN], the Activity in series [16] came out at 2.23 mU/ml. For the same compound, in series [19], the viability at 24 h, 10 µM is 46.1%.

Turning to `O=C(O)CCCC[C@@H]1CCSS1` [THIOCTIC ACID], in [1], the viability at 24 h, 1 µM is 97.9%. Also, the Activity in series [2] came to 0.5 µmol/L; in series [7], 0.29 mU/ml; in [8], 0.27 mU/ml; in series [11], 0.5 µmol/L; in [13], 0.4 µmol/L; in series [15] it was 0.5 µmol/L. Moreover, the Activity in series [16] stood at 0.28 mU/ml; in series [17] it was 0.28 mU/ml; in [20] it was 0.29 mU/ml; in series [22], 0.4 µmol/L; in [24], 0.4 µmol/L; in series [27], 0.27 mU/ml. In addition, the TAC in series [3] is 11.2 mmol/L; in [4] it was 12.1 mmol/L; in [12] it was 10.5 mmol/L; in [14] it was 10.7 mmol/L; in series [21], 10.9 mmol/L; in [26], 13.5 mmol/L. In series [5], the viability at 24 h, 100 µM worked out at 95.9%. In series [9], the viability at 24 h, 0.1 µM is 98.6%. Also, in [18], the viability at 24 h, 25 µM was 97.2%. In series [19], the viability at 24 h, 10 µM came to 98.1%. For the same compound, the viability at 24 h, 50 µM in [25] was 96.4%.
